Tests used:
[1] = molecular target: T1, Tyrosinase (Agaricus bisporus) (UniProt O42713); experiment: Inhibition of mushroom tyrosinase using L-tyrosine as substrate at 50 uM after 30 mins by spectrophotometric analysis
T1 sequence (whole entry): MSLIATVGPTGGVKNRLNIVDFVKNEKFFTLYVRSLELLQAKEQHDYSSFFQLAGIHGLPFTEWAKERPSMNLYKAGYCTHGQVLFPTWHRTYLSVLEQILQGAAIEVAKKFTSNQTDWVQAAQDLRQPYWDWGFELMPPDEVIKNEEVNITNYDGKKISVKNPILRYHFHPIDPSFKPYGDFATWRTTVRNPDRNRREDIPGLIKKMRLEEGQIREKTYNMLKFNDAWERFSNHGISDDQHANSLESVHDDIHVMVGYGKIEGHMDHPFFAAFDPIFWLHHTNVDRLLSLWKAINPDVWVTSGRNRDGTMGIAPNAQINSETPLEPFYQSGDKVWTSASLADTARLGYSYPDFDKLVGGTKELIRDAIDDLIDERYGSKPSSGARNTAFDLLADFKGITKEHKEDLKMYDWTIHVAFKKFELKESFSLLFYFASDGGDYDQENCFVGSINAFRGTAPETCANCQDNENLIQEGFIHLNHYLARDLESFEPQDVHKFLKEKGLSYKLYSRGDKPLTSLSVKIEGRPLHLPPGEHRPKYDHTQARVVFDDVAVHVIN
Method in brief: (§1)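 Mushroom tyrosinase (1000 units) was added to a mixture of 1 mM L-tyrosine and 50 mM phosphate buffer, pH 6.5, with test compound at the stated concentration. After 30 min at 25 °C, dopachrome formation was measured spectrophotometrically at OD492 and expressed as percent inhibition. Values are means ± S.E. of three experiments.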

[2] = molecular target: T1, Tyrosinase (Agaricus bisporus); experiment: (§2) Inhibition of mushroom tyrosinase using L-tyrosine as substrate after 30 mins by spectrophotometric analysis
Method in brief: (§3)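 Mushroom tyrosinase (1000 units) was added to assay mixture containing 1 mM L-tyrosine in 50 mM phosphate buffer, pH 6.5. Incubation ran 30 min at 25 °C, and dopachrome was read at 492 nm. Dose-dependent inhibition was run in triplicate at three doses. IC50 was taken from the inhibitor concentration versus product formation curve.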

[3] = molecular target: T2, Tyrosinase (Agaricus bisporus, UniProt O42713); experiment: as §2; method in brief: as §3
T2 sequence (O42713 whole entry): T1 sequence (whole entry)

[4] = molecular target: T1, Tyrosinase (Agaricus bisporus); experiment: Inhibition of mushroom tyrosinase using L-tyrosine as substrate at 10 uM after 30 mins by spectrophotometric analysis
Method in brief: (§4)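 Mushroom tyrosinase (20 µL of 1000 units aqueous solution) in a 200 µL mixture with 1 mM L-tyrosine in 50 mM phosphate buffer, pH 6.5. Incubated 30 min at 25 °C; dopachrome read at 492 nm. Percent inhibition was measured at three doses per compound, in triplicate, to build dose–response curves.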

[5] = molecular target: T1, Tyrosinase (Agaricus bisporus); experiment: Inhibition of mushroom tyrosinase using L-tyrosine as substrate at 1 uM after 30 mins by spectrophotometric analysis; method in brief: as §4
[6] = molecular target: T1, Tyrosinase (Agaricus bisporus); experiment: Inhibition of mushroom tyrosinase using L-tyrosine as substrate at 0.5 uM after 30 mins by spectrophotometric analysis; method in brief: as §4
[7] = molecular target: T1, Tyrosinase (Agaricus bisporus); experiment: Inhibition of mushroom tyrosinase using L-tyrosine as substrate at 30 uM after 30 mins by spectrophotometric analysis; method in brief: as §1
[8] = molecular target: T1, Tyrosinase (Agaricus bisporus); experiment: Inhibition of mushroom tyrosinase using L-tyrosine as substrate at 5 uM after 30 mins by spectrophotometric analysis; method in brief: as §1
[9] = molecular target: T1, Tyrosinase (Agaricus bisporus); experiment: Inhibition of mushroom tyrosinase using L-tyrosine as substrate at 20 uM after 30 mins by spectrophotometric analysis; method in brief: as §1
[10] = molecular target: T1, Tyrosinase (Agaricus bisporus); experiment: Inhibition of mushroom tyrosinase using L-tyrosine as substrate at 15 uM after 30 mins by spectrophotometric analysis; method in brief: as §1
[11] = molecular target: T1, Tyrosinase (Agaricus bisporus); experiment: Inhibition of mushroom tyrosinase using L-tyrosine as substrate at 80 uM after 30 mins by spectrophotometric analysis; method in brief: as §1

SMILES | inhibition [1] | inhibition [2] | IC50 [3] | further results
COc1ccc(OC)c(/N=N/c2ccc(O)cc2O)c1 | 27.8% |  |  | 
COc1cc(/N=N/c2ccc(O)cc2OC)cc(OC)c1 | 8.9% |  |  | 
COc1ccc(/N=N/c2cc(OC)ccc2OC)c(O)c1 | 6.38% |  |  | 
COc1cc(/N=N/c2ccc(O)c(OC)c2)cc(OC)c1 | 1.03% |  |  | 
COc1cc(/N=N/c2ccc(O)cc2O)cc(OC)c1 | 48.5% |  |  | 
COc1ccc(OC)c(/N=N/c2ccc(O)c(OC)c2)c1 | 0.44% |  |  | 
COc1cc(/N=N/c2ccc(O)cc2)cc(OC)c1 | 56.2% | Dose-dependent effect | 50.2 µM | inhibition [11]: 61.4%; inhibition [8]: 8.4%; inhibition [9]: 46%

Now from value to compound, other results behind:

inhibition [1] | inhibition [2] | IC50 [3] | SMILES | further results
41.5% |  |  | Oc1cc(O)cc(/N=N/c2ccc(O)cc2O)c1 | 
 | Dose-dependent effect | 26.6 µM | Oc1ccc(/C=C/c2cc(O)cc(O)c2)cc1 [RESVERATROL] | inhibition [4]: 38%; inhibition [5]: 16.3%; inhibition [6]: 13.7%; inhibition [7]: 47.8%; inhibition [8]: 27.1%; inhibition [9]: 47.3%
72.8% | Dose-dependent effect | 36.3 µM | Oc1ccc(/N=N/c2cc(O)cc(O)c2)cc1 | inhibition [7]: 44.3%; inhibition [10]: 7.6%
